Experimental data taken from ChEMBL document CHEMBL3616442, “Unconventional Knoevenagel-type indoles: Synthesis and cell-based studies for the identification of pro-apoptotic agents” (Eur J Med Chem, 2015).

Legend:
Type in all cases: functional
HL-60(TB) = assay: Growth inhibition of human HL-60(TB) cells after 48 hrs by sulforhodamine B assay; conditions: HL-60, 48 h
How it was run: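 NCI 60-cell-line screen, HL-60(TB) included. Compound given at five 10-fold dilutions from 10^-4 to 10^-8 M. Cells exposed for the last 48 h of a 72 h incubation. Growth or viability estimated by sulforhodamine B protein assay. GI50 is the concentration giving 50% growth inhibition. Values outside the tested range are reported as greater or less than the highest or lowest concentration.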

OVCAR-5 = assay: Growth inhibition of human OVCAR5 cells after 48 hrs by sulforhodamine B assay; conditions: OVCAR-5, 48 h
[1] = Growth inhibition of human Hs 578T cells after 48 hrs by sulforhodamine B assay
How it was run: (§1)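 NCI 60-cell-line screen. Compounds tested at five 10-fold dilutions from 10^-4 to 10^-8 M. Cells exposed for the last 48 h of a 72 h incubation, growth estimated by sulforhodamine B protein assay. GI50 is the concentration giving 50% growth inhibition. Values beyond the tested range are expressed as greater or lesser than the extreme concentration.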

OVCAR-3 = assay: Growth inhibition of human OVCAR3 cells after 48 hrs by sulforhodamine B assay; conditions: OVCAR-3, 48 h; how it was run: as §1
NCI-H226 = assay: Growth inhibition of human NCI-H226 cells after 48 hrs by sulforhodamine B assay; conditions: NCI-H226, 48 h; how it was run: as §1
KM12 = assay: Growth inhibition of human KM12 cells after 48 hrs by sulforhodamine B assay; conditions: KM12, 48 h; how it was run: as §1
[2] = Growth inhibition of human HOP92 cells after 48 hrs by sulforhodamine B assay; conditions: HOP-92, 48 h; how it was run: as §1
[3] = Growth inhibition of human MOLT4 cells after 48 hrs by sulforhodamine B assay; conditions: MOLT-4, 48 h; how it was run: as §1
[4] = Growth inhibition of human HCC2998 cells after 48 hrs by sulforhodamine B assay; conditions: HCC 2998, 48 h; how it was run: as §1
OVCAR-4 = assay: Growth inhibition of human OVCAR4 cells after 48 hrs by sulforhodamine B assay; conditions: OVCAR-4, 48 h; how it was run: as §1
SNB-75 = assay: Growth inhibition of human SNB75 cells after 48 hrs by sulforhodamine B assay; conditions: SNB-75, 48 h
HOP-62 = assay: Growth inhibition of human HOP62 cells after 48 hrs by sulforhodamine B assay; conditions: HOP-62, 48 h; how it was run: as §1
UACC-62 = assay: Growth inhibition of human UACC62 cells after 48 hrs by sulforhodamine B assay; conditions: UACC-62, 48 h
HT-29 = assay: Growth inhibition of human HT-29 cells after 48 hrs by sulforhodamine B assay; conditions: HT-29, 48 h; how it was run: as §1
[5] = Growth inhibition of human SF539 cells after 48 hrs by sulforhodamine B assay; conditions: SF-539, 48 h
K562 = assay: Growth inhibition of human K562 cells after 48 hrs by sulforhodamine B assay; conditions: K562, 48 h; how it was run: as §1
NCI-H522 = assay: Growth inhibition of human NCI-H522 cells after 48 hrs by sulforhodamine B assay; conditions: NCI-H522, 48 h; how it was run: as §1
TK-10 = assay: Growth inhibition of human TK10 cells after 48 hrs by sulforhodamine B assay; conditions: TK-10, 48 h
SK-MEL-2 = assay: Growth inhibition of human SK-MEL-2 cells after 48 hrs by sulforhodamine B assay; conditions: SK-MEL-2, 48 h
NCI-H322M = assay: Growth inhibition of human NCI-H322M cells after 48 hrs by sulforhodamine B assay; how it was run: as §1
NCI-H460 = assay: Growth inhibition of human NCI-H460 cells after 48 hrs by sulforhodamine B assay; conditions: NCI-H460, 48 h; how it was run: as §1
A498 = assay: Growth inhibition of human A498 cells after 48 hrs by sulforhodamine B assay; conditions: A498, 48 h; how it was run: as §1
NCI-H23 = assay: Growth inhibition of human NCI-H23 cells after 48 hrs by sulforhodamine B assay; conditions: NCI-H23, 48 h; how it was run: as §1
PC-3 = assay: Growth inhibition of human PC3 cells after 48 hrs by sulforhodamine B assay; conditions: PC-3, 48 h
SK-MEL-5 = assay: Growth inhibition of human SK-MEL-5 cells after 48 hrs by sulforhodamine B assay; conditions: SK-MEL-5, 48 h
UACC-257 = assay: Growth inhibition of human UACC257 cells after 48 hrs by sulforhodamine B assay; conditions: UACC-257, 48 h
CAKI-1 = assay: Growth inhibition of human CAKI-1 cells after 48 hrs by sulforhodamine B assay; conditions: CAKI-1, 48 h; how it was run: as §1
ACHN = assay: Growth inhibition of human ACHN cells after 48 hrs by sulforhodamine B assay; how it was run: as §1
SNB-19 = assay: Growth inhibition of human SNB19 cells after 48 hrs by sulforhodamine B assay; conditions: SNB-19, 48 h
Malme-3M = assay: Growth inhibition of human MALME-3M cells after 48 hrs by sulforhodamine B assay; how it was run: as §1
SN12C = assay: Growth inhibition of human SN12C cells after 48 hrs by sulforhodamine B assay
A549 = assay: Growth inhibition of human A549 cells after 48 hrs by sulforhodamine B assay; conditions: A549, 48 h; how it was run: as §1
[6] = Growth inhibition of human RPMI8226 cells after 48 hrs by sulforhodamine B assay; conditions: RPMI-8226, 48 h
[7] = Growth inhibition of human BT549 cells after 48 hrs by sulforhodamine B assay; conditions: BT-549, 48 h; how it was run: as §1
U-251 = assay: Growth inhibition of human U251 cells after 48 hrs by sulforhodamine B assay; conditions: U-251, 48 h
[8] = Growth inhibition of human SF295 cells after 48 hrs by sulforhodamine B assay; conditions: SF-295, 48 h
OVCAR-8 = assay: Growth inhibition of human OVCAR8 cells after 48 hrs by sulforhodamine B assay; conditions: OVCAR-8, 48 h
MDA-MB-468 = assay: Growth inhibition of human MDA-MB-468 cells after 48 hrs by sulforhodamine B assay; conditions: MDA-MB-468, 48 h; how it was run: as §1
MDA-MB-435 = assay: Growth inhibition of human MDA-MB-435 cells after 48 hrs by sulforhodamine B assay; conditions: MDA-MB-435, 48 h; how it was run: as §1
SW-620 = assay: Growth inhibition of human SW620 cells after 48 hrs by sulforhodamine B assay; conditions: SW-620, 48 h
HCT-15 = assay: Growth inhibition of human HCT15 cells after 48 hrs by sulforhodamine B assay; conditions: HCT-15, 48 h; how it was run: as §1
786-0 = assay: Growth inhibition of human 786-0 cells after 48 hrs by sulforhodamine B assay; conditions: 786-0, 48 h; how it was run: as §1
T47D = assay: Growth inhibition of human T47D cells after 48 hrs by sulforhodamine B assay
[9] = Growth inhibition of human RXF393 cells after 48 hrs by sulforhodamine B assay; conditions: RXF 393, 48 h
[10] = Growth inhibition of human NCI-ADR-RES cells after 48 hrs by sulforhodamine B assay; how it was run: as §1
CCRF-CEM = assay: Growth inhibition of human CCRF-CEM cells after 48 hrs by sulforhodamine B assay; how it was run: as §1

CC(=O)/C(=C\c1c(-c2ccccc2)[nH]c2ccccc12)S(C)(=O)=O
GI50 (HL-60(TB)): 2.6 µM | GI50 (OVCAR-5): 16.1 µM | GI50 [1]: 1.6 µM | GI50 (OVCAR-3): 2.3 µM | GI50 (NCI-H226): 27.1 µM | GI50 (KM12): 2.1 µM | GI50 [2]: 3.8 µM | GI50 [3]: 4.4 µM | GI50 [4]: 8 µM | GI50 (OVCAR-4): 3.8 µM | GI50 (SNB-75): 1.5 µM | GI50 (HOP-62): 12.1 µM | GI50 (UACC-62): 3.2 µM | GI50 (HT-29): 1.6 µM | GI50 [5]: 1.9 µM | GI50 (K562): 0.679 µM | GI50 (NCI-H522): 3.6 µM | GI50 (TK-10): 13.5 µM | GI50 (SK-MEL-2): 8.6 µM | GI50 (NCI-H322M): 9.6 µM | GI50 (NCI-H460): 2.8 µM | GI50 (A498): 3.9 µM | GI50 (NCI-H23): 4 µM | GI50 (PC-3): 4.5 µM | GI50 (SK-MEL-5): 1.9 µM | GI50 (UACC-257): 43.8 µM | GI50 (CAKI-1): 5.6 µM | GI50 (ACHN): 5.8 µM | GI50 (SNB-19): 3.4 µM | GI50 (Malme-3M): 4.8 µM | GI50 (SN12C): 6.9 µM | GI50 (A549): 7.3 µM | GI50 [6]: 3 µM | GI50 [7]: 2.4 µM | GI50 (U-251): 2.9 µM | GI50 [8]: 3.9 µM | GI50 (OVCAR-8): 5.2 µM | GI50 (MDA-MB-468): 1.8 µM | GI50 (MDA-MB-435): 0.415 µM | GI50 (SW-620): 2.1 µM | GI50 (HCT-15): 2 µM | GI50 (786-0): 3.5 µM | GI50 (T47D): 2.3 µM | GI50 [9]: 2.6 µM | GI50 [10]: 2.1 µM | GI50 (CCRF-CEM): 4.7 µM

COC(=O)/C(=C\c1c(-c2ccccc2)[nH]c2ccccc12)S(C)(=O)=O
GI50 (HL-60(TB)): 3.4 µM | GI50 (OVCAR-5): 19.6 µM | GI50 [1]: 3.5 µM | GI50 (OVCAR-3): 1.9 µM | GI50 (NCI-H226): 5 µM | GI50 (KM12): 1.5 µM | GI50 [2]: 6.6 µM | GI50 [3]: 4.7 µM | GI50 [4]: 8.8 µM | GI50 (OVCAR-4): 6.2 µM | GI50 (SNB-75): 2.3 µM | GI50 (HOP-62): 10.7 µM | GI50 (UACC-62): 3.3 µM | GI50 (HT-29): 3.6 µM | GI50 [5]: 3.1 µM | GI50 (NCI-H522): 3.1 µM | GI50 (TK-10): 7.7 µM | GI50 (SK-MEL-2): 11.8 µM | GI50 (NCI-H322M): 7.4 µM | GI50 (NCI-H460): 3.5 µM | GI50 (A498): 6.6 µM | GI50 (NCI-H23): 8 µM | GI50 (PC-3): 4.2 µM | GI50 (UACC-257): 11.2 µM | GI50 (CAKI-1): 1.8 µM | GI50 (ACHN): 9.2 µM | GI50 (SNB-19): 8.7 µM | GI50 (Malme-3M): 12.2 µM | GI50 (SN12C): 3.1 µM | GI50 (A549): 5.3 µM | GI50 [6]: 6.2 µM | GI50 [7]: 4.3 µM | GI50 (U-251): 3.6 µM | GI50 [8]: 3.1 µM | GI50 (OVCAR-8): 6.3 µM | GI50 (MDA-MB-468): 5.4 µM | GI50 (MDA-MB-435): 0.671 µM | GI50 (SW-620): 2.9 µM | GI50 (HCT-15): 2.4 µM | GI50 (786-0): 7.5 µM | GI50 (T47D): 2.8 µM | GI50 [9]: 7.2 µM | GI50 [10]: 3.3 µM | GI50 (CCRF-CEM): 7.6 µM

COc1ccc(-c2[nH]c3ccc(OC)cc3c2/C=C(\C#N)S(=O)(=O)c2ccccc2)cc1
GI50 (HL-60(TB)): 0.899 µM | GI50 (OVCAR-5): 4.6 µM | GI50 [1]: 0.538 µM | GI50 (OVCAR-3): 0.359 µM | GI50 (NCI-H226): 3.7 µM | GI50 (KM12): 0.654 µM | GI50 [2]: 0.698 µM | GI50 [3]: 0.765 µM | GI50 [4]: 2 µM | GI50 (OVCAR-4): 2.1 µM | GI50 (SNB-75): 0.612 µM | GI50 (HOP-62): 3.1 µM | GI50 (UACC-62): 0.66 µM | GI50 (HT-29): 0.435 µM | GI50 [5]: 0.51 µM | GI50 (K562): 0.508 µM | GI50 (NCI-H522): 1.7 µM | GI50 (TK-10): 5 µM | GI50 (SK-MEL-2): 9 µM | GI50 (NCI-H322M): 4.3 µM | GI50 (NCI-H460): 0.687 µM | GI50 (NCI-H23): 0.946 µM | GI50 (PC-3): 0.534 µM | GI50 (SK-MEL-5): 0.319 µM | GI50 (UACC-257): 46.1 µM | GI50 (CAKI-1): 4.2 µM | GI50 (ACHN): 1.8 µM | GI50 (SNB-19): 3.2 µM | GI50 (Malme-3M): 3.2 µM | GI50 (SN12C): 2.3 µM | GI50 (A549): 2.8 µM | GI50 [6]: 1.3 µM | GI50 [7]: 4.8 µM | GI50 (U-251): 0.563 µM | GI50 [8]: 0.76 µM | GI50 (OVCAR-8): 3.1 µM | GI50 (MDA-MB-468): 1.3 µM | GI50 (MDA-MB-435): 0.276 µM | GI50 (SW-620): 0.54 µM | GI50 (HCT-15): 0.632 µM | GI50 (786-0): 2.1 µM | GI50 (T47D): 0.905 µM | GI50 [10]: 0.494 µM | GI50 (CCRF-CEM): 1.3 µM
